IMP-1 inh: blocks Pseudomonas aeruginosa IMP-1 metallo-beta-lactamase; purified IMP-1, nitrocefin hydrolysis, epi-absorbance fluorescence; inhibition, % at 5.6 µM; 0.45% of 290,000 active;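 active = inhibition above the mean plus 3 SD of all compounds in the same screening run, cut at about 4.5% in these data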;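 also: 0% = IMP-1 with DMSO and 100% = DMSO wells lacking enzyme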
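System: purified IMP-1 / Input: IMP-1 dispensed at 0.2 nM / Medium: 50 mM HEPES pH 7.1, 50 µM ZnSO4, 0.05% Brij 35 / Timing: 15 min enzyme–compound preincubation, then 25 min nitrocefin reaction, 25 °C / Technique: plate fluorescence quenching by hydrolysis product, ex 480/em 530 nm / Repeats: singlicate testing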
Neddylation inh: blocks human cullin neddylation | P61081+Q13564 | TR-FRET cullin neddylation, biochemical | calls only at 25 µM | 0.58% of 360,000 active | AID 651699; in the data active = inhibition above about 36%
procasp3 activ: activates human procaspase-3 | P42574 | recombinant procaspase-3 D3A, Ac-DEVD-pNA absorbance 405 nm | activation, % at 8.5 µM | 0.11% of 330,000 active | AID 463141;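 active = activation above the mean of all tested compounds plus 3 SD, cut at about 21% in these data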;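 also: 0% = DMSO alone and 100% = DMSO wells spiked with extra 5 µM PC-3 D3A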
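assay system = Procaspase-3 D3A mutant | signal = absorbance at 405 nm, 0 and 120 min | times = 1 h preincubation plus 2 h reaction at 25 °C | repeats = single replicate | read-out = % activation between DMSO and enzyme-spiked controls | medium = Zinc-free HEPES saline buffer with Triton X-100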
VIM-2 inh: blocks Pseudomonas aeruginosa VIM-2 metallo-beta-lactamase. inhibition, % at 5.6 µM. 0.89% of 290,000 active. purified VIM-2, nitrocefin hydrolysis, epi-absorbance fluorescence. AID 1527;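 active = inhibition above the mean of all tested compounds plus 3 SD, cutoff set per screening run, cut at about 7.5% in these data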;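 also: red hydrolysis product quenches plate fluorescence so inhibitors raise well fluorescence; 0% = enzyme with DMSO and 100% = DMSO without enzyme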
PolyA inhibitor: inhibitors of polyadenylation in S. cerevisiae; 0.02% of 300,000 active; S. cerevisiae SKY197-pL101 polyadenylation reporter, beta-gal luminescence; efflux-impaired pdr1/pdr3 knockout yeast; score 100 = 6 SD above DMSO; activity score, % at 12 µM; AID 1875;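 active = lowest replicate activity score at least 50, where 100 means six control SD above control mean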;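 also: yeast exposed to compound for 9 h at 30 °C; higher score means more reporter readthrough which indicates perturbed polyadenylation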
procasp7 counter: counter-screen: procaspase-7 (human) activation. P55210. recombinant procaspase-7, Ac-DEVD-pNA absorbance 405 nm; D23A/D198A/D206A triple mutant, cannot self-cleave; scale: DMSO 0, 5 µM enzyme 100. activation, % at 8.5 µM. 0.093% of 330,000 active;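 active = percent activation above the screen-wide mean plus 3 SD, cut at about 25% in these data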
Target sequence (P55210 whole entry D23A/D198A/D206A): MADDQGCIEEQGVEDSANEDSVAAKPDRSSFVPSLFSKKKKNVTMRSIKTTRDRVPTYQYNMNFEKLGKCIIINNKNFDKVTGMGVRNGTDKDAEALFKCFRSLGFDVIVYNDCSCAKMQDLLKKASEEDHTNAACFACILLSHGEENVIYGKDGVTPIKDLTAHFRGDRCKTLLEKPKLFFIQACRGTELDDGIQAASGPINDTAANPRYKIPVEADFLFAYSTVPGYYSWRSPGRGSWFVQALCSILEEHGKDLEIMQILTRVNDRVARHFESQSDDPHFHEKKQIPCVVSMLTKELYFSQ
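buffer or medium = Zinc-free HEPES/NaCl buffer, pH 7.4 | material = Procaspase-7 triple mutant (PC-7 D3A) | input = 2 µM procaspase-7 mutant as dispensed | signal = Epi-absorbance of released pNA at 405 nm, two timepoints | timing = 1 h preincubation, 2 h reaction | replicates = singlicate compound testing | evaluation = % activation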
Neddyl inh conf: cullin neddylation inhibition, confirmation | shares compounds with Neddylation inh | TR-FRET cullin neddylation biochemical assay | calls only at 25 µM | 13% of 1,800 active | AID 652217; in the data active = inhibition above about 40%;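 also: neddylation substrate is the cullin 1 ring ligase complex with SKP2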
* hit, by the source's call; i = inactive; . = not tested or not shown; + = active, no number. In the library only some 1.7% were active in any assay of this set; here they are far more common.

SMILES	IMP-1 inh	Neddylation inh	procasp3 activ	VIM-2 inh	PolyA inhibitor	procasp7 counter	Neddyl inh conf
COc1cc(C2c3sc(=O)[nH]c3SC3C(=O)N(c4ccc(C)cc4)C(=O)C32)ccc1O (stereo unspecified)	-3.1	i	-3.8	-2.2	20.1	-8.1	.
O=C(N/N=C/c1cccnc1)c1ccc(CN2c3cccc4cccc(c34)S2(=O)=O)cc1	-0.8	+	1.1	-0.9	-17.4	7.6	+
COc1ccc(CCNC(=O)c2cc3c(=O)n4ccccc4nc3n(CC3CCCO3)c2=N)cc1OC (stereo unspecified)	-0.2	i	-2.3	4.2	2.8	-10.2	.
O=C(CN(C(=O)CCC(=O)Nc1nccs1)c1ccc(F)cc1)NCc1ccco1	-0.9	i	-4.3	-3.7	-35.9	7.6	.
O=S(=O)(c1cccs1)N1CN(Cc2ccc(F)cc2)c2nc3ccccc3nc21	-1.2	i	-4.6	1.4	.	6.4	.
C=CCN1C(=O)c2cccc3c(N4CCCCC4)ccc(c23)C1=O	0.4	i	-5.6	-0.6	-24.5	-10.9	.
O=C(c1ccc(-c2ccccc2)cc1)C1CCCN(Cc2ccncc2)C1 (stereo unspecified)	-2.0	i	1.0	-2.0	-1.1	3.6	.
CCOC(=O)c1ccccc1N=Cc1c(O)c2ccccc2oc1=O	-1.5	+	8.0	1.2	-11.3	5.2	i
O=C(O)C1=C[C@H](c2csc3ccccc23)C[C@H](OCCCCO)O1	3.1	i	5.1	9.5*	0.4	-4.4	.
CCOC(=O)CSc1ncnc2c1sc1nc(N3CCOCC3)c3c(c12)CCCC3	1.9	i	6.8	0.1	2.0	-0.9	.
Cn1c(SCc2ccc(Cl)cc2)nnc1-c1ccc2nonc2c1	-1.9	+	-4.4	-3.1	2.5	-12.6	i
Cc1c(C)c2ccc(OCC(=O)N3CCN(c4ccc(F)cc4)CC3)c(C)c2oc1=O	-1.2	i	3.8	3.2	4.2	9.6	.
C=CCn1c(-c2ccccc2OC)n[nH]c1=S	-1.8	i	-6.5	9.8*	19.3	-4.7	.
CN(C)c1cccc(C(=O)NC2CCCc3ccccc32)c1 (stereo unspecified)	-1.8	+	-1.9	-1.3	-0.1	5.9	i
COc1ccc(/C=N/NC(=O)C(N)=O)c(OC)c1OC	8.4*	i	-1.7	-2.5	8.4	-0.2	.
COc1ccc(-c2cc3nc(NCCN4CCCC4)n(C)c(=O)c3s2)cc1OC	.	+	.	.	.	.	+
c1csc(CCNc2ncnc3sc4c(c23)CCC4)c1	.	i	5.4	.	-19.1	1.5	.
O=C(NC1CCCCC1)C(c1ccc(C(F)(F)F)cc1)n1c(=O)c(-c2ccccc2)nc2ccccc21 (stereo unspecified)	.	+	.	.	.	.	i
COc1ccc(-c2nc3ccc(C(=O)NCCCN4CCOCC4)cc3nc2-c2ccc(OC)cc2)cc1	1.8	+	-9.4	1.2	3.6	-14.4	i
CC1Cc2c([nH]c3ccccc23)C(=O)N1 (stereo unspecified)	-0.1	+	9.3	0.2	5.9	8.1	.
COc1ccc(-c2nc3c(n2O)CCC/C3=N\O)cc1	-2.3	+	-4.1	-3.0	10.4	5.5	i
COC(=O)C1=C(C)N(Cc2ccccc2)C(=NCCCCO)N[C@H]1c1cccc(C(F)(F)F)c1	.	i	4.5	.	.	1.3	.
Cn1c(SCC(=O)N2CCc3ccccc32)nnc1-c1ccc(S(=O)(=O)N2CCCC2)cc1	-1.3	i	1.9	-2.6	21.0	2.9	.
COc1ccc(C)cc1NS(=O)(=O)c1ccc(-c2cnc(C3CC3)o2)cc1	-1.0	i	1.5	-2.4	-12.1	0.2	.
O=c1c(-c2ccccc2)nc2ccccc2n1C(c1ccccn1)c1nc2ccccc2[nH]1 (stereo unspecified)	.	+	.	.	.	.	i
COc1cccc2cc(C(=O)NCCN3CCOCC3)oc12	-4.2	+	-3.3	-2.6	-10.3	2.2	i
CCN(Cc1ccccc1)c1ccc(/C=N/N=C(N)N)cc1	-1.2	i	-1.4	-0.4	5.2	-7.0	.
CCOC(=O)C1=C(C)NC(C)=C(C(=O)OCC)C1c1ccc(OC)cc1	-1.0	.	-4.2	-3.7	3.2	7.0	.
C/C(CC(=O)Nc1ccc2c(c1)OCCO2)=N\NC(=O)C(=O)Nc1ccccc1C	-3.2	i	2.0	-3.7	-15.5	-3.2	.
